According to ChEMBL document CHEMBL3045677, “Sulfonamide-1,2,4-thiadiazole derivatives as antifungal and antibacterial agents: synthesis, biological evaluation, lipophilicity, and conformational studies” (2010):
≈ marks a conversion by molar mass, not a printed value.

Tests used:
Fulvia fulva = experiment: Antifungal activity against Passalora fulva TK5318 at 28 degC measured after 72 hr by microdilution method; type: functional; details: TK5318, 72 h
In short: (§1)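 Fungi were kept on malt agar at 4 °C. Spores were washed off with sterile 0.85% saline containing 0.1% Tween 80 and adjusted to about 1.0×10⁵ per well. Compounds were dissolved in DMSO (1 mg/ml stock) and serially diluted in malt broth with inoculum in 96-well plates, 72 h at 28 °C, for MIC. MFC came from subculture into fresh broth for a further 72 h at 28 °C.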

Aspergillus versicolor = experiment: Antifungal activity against Aspergillus versicolor ATCC 11730 at 28 degC measured after 72 hr by microdilution method; type: functional; details: ATCC 11730, 72 h; in short: as §1
Aspergillus flavus = experiment: Antifungal activity against Aspergillus flavus ATCC 9643 at 28 degC measured after 72 hr by microdilution method; type: functional; details: ATCC 9643, 72 h; in short: as §1
Aspergillus niger = experiment: Antifungal activity against Aspergillus niger ATCC 6275 at 28 degC measured after 72 hr by microdilution method; type: functional; details: ATCC 6275, 72 h; in short: as §1
Trichoderma viride = experiment: Antifungal activity against Hypocrea rufa IAM 5061 at 28 degC measured after 72 hr by microdilution method; type: functional; details: IAM 5061, 72 h; in short: as §1
Aspergillus fumigatus = experiment: Antifungal activity against plant isolate Aspergillus fumigatus at 28 degC measured after 72 hr by microdilution method; type: functional; in short: as §1
Penicillium ochrochloron = experiment: Antifungal activity against Penicillium ochrochloron ATCC 9112 at 28 degC measured after 72 hr by microdilution method; type: functional; details: ATCC 9112, 72 h; in short: as §1
Talaromyces funiculosus = experiment: Antifungal activity against Talaromyces funiculosus ATCC 36839 at 28 degC measured after 72 hr by microdilution method; type: functional; details: ATCC 36839, 72 h; in short: as §1
Listeria monocytogenes [1] = experiment: Antibacterial activity against Listeria monocytogenes NCTC 7973 at […] degC measured after 72 hr by microdilution method; type: functional; details: NCTC 7973, 72 h
In short: (§2)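 Bactericidal endpoint: after the 24 h broth microdilution (1.0×10⁴ CFU per well, LB broth, […] °C), wells were serially subcultured into plates of fresh broth and incubated a further 72 h. MBC was the lowest concentration with no visible growth, taken as 99.5% killing of the original inoculum.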

Proteus mirabilis [2] = experiment: Antibacterial activity against Proteus mirabilis at […] degC measured after 72 hr by microdilution method; type: functional; in short: as §2
Salmonella typhimurium [3] = experiment: Antibacterial activity against Salmonella enterica subsp. enterica serovar TyphimuriumATCC 13311 at […] degC measured after 72 hr by microdilution method; type: functional, Salmonella enterica subsp. enterica serovar Typhimurium; details: ATCC 13311, 72 h; in short: as §2
Pseudomonas aeruginosa [4] = experiment: Antibacterial activity against Pseudomonas aeruginosa ATCC 27853 at […] degC measured after 72 hr by microdilution method; type: functional; details: ATCC 27853, 72 h; in short: as §2
Escherichia coli [5] = experiment: Antibacterial activity against Escherichia coli ATCC 35210 at […] degC measured after 72 hr by microdilution method; type: functional; details: ATCC 35210, 72 h; in short: as §2
Staphylococcus aureus [6] = experiment: Antibacterial activity against Staphylococcus aureus ATCC 6538 at […] degC measured after 72 hr by microdilution method; type: functional; details: ATCC 6538, 72 h; in short: as §2
Micrococcus flavus [7] = experiment: Antibacterial activity against Micrococcus flavus ATCC 10240 at […] degC measured after 72 hr by microdilution method; type: functional; details: ATCC 10240, 72 h; in short: as §2
Bacillus cereus [8] = experiment: Antibacterial activity against clinical isolate Bacillus cereus at […] degC measured after 72 hr by microdilution method; type: functional; in short: as §2
Listeria monocytogenes [9] = experiment: Antibacterial activity against Listeria monocytogenes NCTC 7973 at […] degC measured after 24 hr by microdilution method; type: functional; details: NCTC 7973, 24 h
In short: (§3)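 Bacteria suspended in sterile saline at 1.0×10⁵ CFU/ml and added at 1.0×10⁴ CFU per well to LB broth with compound (1 mg/ml) in 96-well plates. Incubated 24 h at […] °C. MIC was the lowest concentration without visible growth under a binocular microscope. OD 655 nm was read against a blank and a positive control.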

Salmonella typhimurium [10] = experiment: Antibacterial activity against Salmonella enterica subsp. enterica serovar Typhimurium ATCC 13311 at […] degC measured after 24 hr by microdilution method; type: functional; details: ATCC 13311, 24 h; in short: as §3
Pseudomonas aeruginosa [11] = experiment: Antibacterial activity against Pseudomonas aeruginosa ATCC 27853 at […] degC measured after 24 hr by microdilution method; type: functional; details: ATCC 27853, 24 h; in short: as §3
Proteus mirabilis [12] = experiment: Antibacterial activity against Proteus mirabilis at […] degC measured after 24 hr by microdilution method; type: functional; in short: as §3
Escherichia coli [13] = experiment: Antibacterial activity against Escherichia coli ATCC 35210 at […] degC measured after 24 hr by microdilution method; type: functional; details: ATCC 35210, 24 h; in short: as §3
Staphylococcus aureus [14] = experiment: Antibacterial activity against Staphylococcus aureus ATCC 6538 at […] degC measured after 24 hr by microdilution method; type: functional; details: ATCC 6538, 24 h; in short: as §3
Bacillus cereus [15] = experiment: Antibacterial activity against clinical isolate Bacillus cereus at […] degC measured after 24 hr by microdilution method; type: functional; in short: as §3
Micrococcus flavus [16] = experiment: Antibacterial activity against Micrococcus flavus ATCC 10240 at […] degC measured after 24 hr by microdilution method; type: functional; details: ATCC 10240, 24 h; in short: as §3

Compound | MFC (Fulvia fulva) [µM] | MIC (Fulvia fulva) [µM] | MFC (Aspergillus versicolor) [µM] | MIC (Aspergillus versicolor) [µM] | MFC (Aspergillus flavus) [µM] | MIC (Aspergillus flavus) [µM] | MFC (Aspergillus niger) [µM] | MIC (Aspergillus niger) [µM] | MFC (Trichoderma viride) [µM] | MIC (Trichoderma viride) [µM] | MFC (Aspergillus fumigatus) [µM] | MIC (Aspergillus fumigatus) [µM] | MFC (Penicillium ochrochloron) [µM] | MIC (Penicillium ochrochloron) [µM] | MFC (Talaromyces funiculosus) [µM] | MIC (Talaromyces funiculosus) [µM] | MBC (Listeria monocytogenes [1]) [µM] | MBC (Proteus mirabilis [2]) [µM] | MBC (Salmonella typhimurium [3]) [µM] | MBC (Pseudomonas aeruginosa [4]) [µM] | further results
COc1cc(Cc2nnc(Nc3ccccc3)s2)c(S(=O)(=O)N2CCCC2)cc1OC | 21.7 (≈ 9.99 µg/mL) | 10.9 (≈ 5.02 µg/mL) | 43.4 (≈ 20 µg/mL) | 21.7 (≈ 9.99 µg/mL) | 43.4 (≈ 20 µg/mL) | 21.7 (≈ 9.99 µg/mL) | 43.4 (≈ 20 µg/mL) | 21.7 (≈ 9.99 µg/mL) | 21.7 (≈ 9.99 µg/mL) | 10.9 (≈ 5.02 µg/mL) | 43.4 (≈ 20 µg/mL) | 21.7 (≈ 9.99 µg/mL) | 43.4 (≈ 20 µg/mL) | 21.7 (≈ 9.99 µg/mL) | 43.4 (≈ 20 µg/mL) | 21.7 (≈ 9.99 µg/mL) | 43.4 (≈ 20 µg/mL) | 43.4 (≈ 20 µg/mL) | 21.7 (≈ 9.99 µg/mL) | 43.4 (≈ 20 µg/mL) | MBC (Escherichia coli [5]): 43.4 µM (≈ 20 µg/mL); MBC (Staphylococcus aureus [6]): 43.4 µM (≈ 20 µg/mL); MBC (Micrococcus flavus [7]): 21.7 µM (≈ 9.99 µg/mL); MBC (Bacillus cereus [8]): 21.7 µM (≈ 9.99 µg/mL); MIC (Listeria monocytogenes [9]): 21.7 µM (≈ 9.99 µg/mL); MIC (Salmonella typhimurium [10]): 10.9 µM (≈ 5.02 µg/mL); MIC (Pseudomonas aeruginosa [11]): 21.7 µM (≈ 9.99 µg/mL); MIC (Proteus mirabilis [12]): 21.7 µM (≈ 9.99 µg/mL); MIC (Escherichia coli [13]): 21.7 µM (≈ 9.99 µg/mL); MIC (Staphylococcus aureus [14]): 21.7 µM (≈ 9.99 µg/mL); MIC (Bacillus cereus [15]): 10.9 µM (≈ 5.02 µg/mL); MIC (Micrococcus flavus [16]): 10.9 µM (≈ 5.02 µg/mL)
COc1cc(Cc2nnc(Nc3ccccc3)s2)c(S(=O)(=O)N(C)C)cc1OC | 23 (≈ 9.99 µg/mL) | 11.5 (≈ 5 µg/mL) | 23 (≈ 9.99 µg/mL) | 11.5 (≈ 5 µg/mL) | 46 (≈ 20 µg/mL) | 23 (≈ 9.99 µg/mL) | 46 (≈ 20 µg/mL) | 23 (≈ 9.99 µg/mL) | 23 (≈ 9.99 µg/mL) | 11.5 (≈ 5 µg/mL) | 46 (≈ 20 µg/mL) | 11.5 (≈ 5 µg/mL) | 46 (≈ 20 µg/mL) | 23 (≈ 9.99 µg/mL) | 23 (≈ 9.99 µg/mL) | 11.5 (≈ 5 µg/mL) | 92 (≈ 40 µg/mL) | 46 (≈ 20 µg/mL) | 92 (≈ 40 µg/mL) | 46 (≈ 20 µg/mL) | MBC (Escherichia coli [5]): 46 µM (≈ 20 µg/mL); MBC (Staphylococcus aureus [6]): 92 µM (≈ 40 µg/mL); MBC (Micrococcus flavus [7]): 17.5 µM (≈ 7.6 µg/mL); MBC (Bacillus cereus [8]): 46 µM (≈ 20 µg/mL); MIC (Listeria monocytogenes [9]): 46 µM (≈ 20 µg/mL); MIC (Salmonella typhimurium [10]): 46 µM (≈ 20 µg/mL); MIC (Pseudomonas aeruginosa [11]): 46 µM (≈ 20 µg/mL); MIC (Proteus mirabilis [12]): 46 µM (≈ 20 µg/mL); MIC (Escherichia coli [13]): 46 µM (≈ 20 µg/mL); MIC (Staphylococcus aureus [14]): 46 µM (≈ 20 µg/mL); MIC (Bacillus cereus [15]): 23 µM (≈ 9.99 µg/mL); MIC (Micrococcus flavus [16]): 11.5 µM (≈ 5 µg/mL)
